Reference: the array DNA melting data of Ke et al. (doi:10.1101/2024.01.08.574731)

Key:
[1] = melting temperature; fluorescence melt of hairpins on a sequencing array, two-state fit, raised by 9.35 °C to match UV melts; settings: sodium 0.088 M
How it was run: (§1)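 In 50 mM Na-HEPES pH 8.0 containing 25 mM NaCl, hairpins from the library on a sequenced MiSeq flow cell were imaged for Cy3 fluorescence at 2.5 °C steps up to 60 °C, with Cy3 and quencher oligos annealed. After normalisation to pre-quench Cy3 and to control constructs, two-state fits with bootstrapping gave melting temperature and folding enthalpy. Four replicates were combined by inverse-variance weighting, and fitted temperatures were shifted up by 9.35 °C to match UV melts.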

[2] = folding enthalpy; higher = less favourable; fluorescence melt of hairpins on a sequencing array, two-state fit; settings: sodium 0.088 M
How it was run: as §1

GCCCCGCGAAAGCGAAGC ((..(((....)))..))
Tm [1]: 39.2 °C
folding enthalpy [2]: -8.06 kcal/mol

GACTAGAAATAGTC (((((....)))))
Tm [1]: 37.6 °C
folding enthalpy [2]: -15.7 kcal/mol

GATCTGAAACCAGATC ((((((....))))))
Tm [1]: 43 °C
folding enthalpy [2]: -29.7 kcal/mol

GTGAGAACGAAAGTTCAC (((..(((....))))))
Tm [1]: 43.9 °C
folding enthalpy [2]: -18 kcal/mol

GCTTCGGGAAACCGGAGC (((.(((....))).)))
Tm [1]: 56.5 °C
folding enthalpy [2]: -41.5 kcal/mol

GCCGAGCGAAAGCACCGC ((.(.((....)).).))
Tm [1]: 38.5 °C
folding enthalpy [2]: -14.1 kcal/mol

GATCCACGAGTGGATC ((((((....))))))
Tm [1]: 62.8 °C
folding enthalpy [2]: -39.8 kcal/mol

GGGGTAGGAAACCACCCC (((((.(....).)))))
Tm [1]: 50.7 °C
folding enthalpy [2]: -30.2 kcal/mol

GAACGCCGAAAGGCCTTC (((.(((....))).)))
Tm [1]: 34.5 °C
folding enthalpy [2]: -13.1 kcal/mol

GTGGCCGGAAACGGTCAC (((.(((....))).)))
Tm [1]: 66.1 °C
folding enthalpy [2]: -37.2 kcal/mol

GTCGCCGAAAGGCCGAC ((((((....))).)))
Tm [1]: 60.7 °C
folding enthalpy [2]: -18.1 kcal/mol

GCACCCGGAAACGGGTAC (.(((((....))))).)
Tm [1]: 45.1 °C
folding enthalpy [2]: -12.7 kcal/mol

CGCGGAAAATCCGCG ((((((...))))))
Tm [1]: 62.3 °C
folding enthalpy [2]: -42.4 kcal/mol

GACGTTGGAAACAACGCC (.(((((....))))).)
Tm [1]: 48.8 °C
folding enthalpy [2]: -12.4 kcal/mol

GATCATATGTATGATC ((((((....))))))
Tm [1]: 48.6 °C
folding enthalpy [2]: -41.6 kcal/mol

GTGGCCGAAAGGCGTCAC ((((((....)))..)))
Tm [1]: 43.5 °C
folding enthalpy [2]: -12.2 kcal/mol

GCCACTCGAAAGAGCGGC (((.(((....))).)))
Tm [1]: 61.3 °C
folding enthalpy [2]: -46.9 kcal/mol

GCCTGGACGAAAGTCGGC (((..(((....))))))
Tm [1]: 51.2 °C
folding enthalpy [2]: -22.6 kcal/mol

GATCATTTAATGATC ((((((...))))))
Tm [1]: 48 °C
folding enthalpy [2]: -27.6 kcal/mol

GGATAACGAAAGTTTCC (((.(((....))))))
Tm [1]: 40.1 °C
folding enthalpy [2]: -20.4 kcal/mol

GTCTGGGGAAACCCGGAC (((.(((....))).)))
Tm [1]: 55.5 °C
folding enthalpy [2]: -39.6 kcal/mol

GATAGCGCGAAAGCGATC (((..(((....))))))
Tm [1]: 32.2 °C
folding enthalpy [2]: -9.46 kcal/mol

GCGTGTGACGC ((((...))))
Tm [1]: 53.4 °C
folding enthalpy [2]: -23.8 kcal/mol

AGGTTGAAAAACCT (((((....)))))
Tm [1]: 45.6 °C
folding enthalpy [2]: -20.5 kcal/mol

GAGTTGCGAAAGCACTC (((.(((....))))))
Tm [1]: 53.9 °C
folding enthalpy [2]: -21.7 kcal/mol

GATCAAGAATTGATC ((((((...))))))
Tm [1]: 51.9 °C
folding enthalpy [2]: -34.6 kcal/mol

GCCCGGCGAAAGCCAAGC ((..(((....)))..))
Tm [1]: 35.7 °C
folding enthalpy [2]: -10.7 kcal/mol

GATCGAGCGGTCGATC ((((((....))))))
Tm [1]: 53 °C
folding enthalpy [2]: -45.7 kcal/mol

GATCTACAAATAGATC ((((((....))))))
Tm [1]: 36.6 °C
folding enthalpy [2]: -25.4 kcal/mol

GGGGCCGAAAGGCGTCCC ((((((....)))..)))
Tm [1]: 53.5 °C
folding enthalpy [2]: -13.5 kcal/mol

GATCGGTCCCCCGATC ((((((....))))))
Tm [1]: 55.7 °C
folding enthalpy [2]: -45 kcal/mol

GCAAATCGAAAGATATGC (((.(((....))).)))
Tm [1]: 45.1 °C
folding enthalpy [2]: -29.4 kcal/mol

GGATGGAAACATCC (((((....)))))
Tm [1]: 51.8 °C
folding enthalpy [2]: -29.8 kcal/mol

GATCTCTTACGAGATC ((((((....))))))
Tm [1]: 52.2 °C
folding enthalpy [2]: -44.7 kcal/mol

GGCTACGGAAACGTGGCC (((.(((....))).)))
Tm [1]: 60.1 °C
folding enthalpy [2]: -47.4 kcal/mol

GCCGTTGGAAACAATGGC (((.(((....))).)))
Tm [1]: 55.8 °C
folding enthalpy [2]: -36.6 kcal/mol

GGCTGCGAAAGCAGAGCC ((((((....)))..)))
Tm [1]: 60.1 °C
folding enthalpy [2]: -16.3 kcal/mol

GTTCCCGGAAACGGGAGC (.(((((....))))).)
Tm [1]: 54.2 °C
folding enthalpy [2]: -26 kcal/mol

GCTTCTTCGAAAGAAAGC (((..(((....))))))
Tm [1]: 30.3 °C
folding enthalpy [2]: -16 kcal/mol

GGAGTCCGAAAGGATCC (((.(((....))))))
Tm [1]: 47.8 °C
folding enthalpy [2]: -21.6 kcal/mol

GGTGTAGGAAACTGCACC ((((.((....)).))))
Tm [1]: 52.7 °C
folding enthalpy [2]: -44.5 kcal/mol

GGTGACGAAAGTCCCACC ((((((....)))..)))
Tm [1]: 43.4 °C
folding enthalpy [2]: -12.9 kcal/mol

GCATACCGAAAGGTGTGC (((.(((....))).)))
Tm [1]: 63.3 °C
folding enthalpy [2]: -43.2 kcal/mol

GTCGATCGAAAGATTGAC (((.(((....))).)))
Tm [1]: 53.6 °C
folding enthalpy [2]: -51.8 kcal/mol

GGCTTCGAAAGAATTGCC ((((((....)))..)))
Tm [1]: 35.4 °C
folding enthalpy [2]: -23.3 kcal/mol

GGACAGGGAAACCTGTCC (((((((....)))))))
Tm [1]: 68.3 °C
folding enthalpy [2]: -37.4 kcal/mol

GTGTAAGGAAACTTATAC ((.((((....)))).))
Tm [1]: 33.8 °C
folding enthalpy [2]: -19.6 kcal/mol

GGTTGACGAAAGTCACC (((.(((....))))))
Tm [1]: 53.5 °C
folding enthalpy [2]: -19.8 kcal/mol

GCACACGGAAACACGTGC ((((..(....)..))))
Tm [1]: 40.2 °C
folding enthalpy [2]: -22.5 kcal/mol

GTCTTCGAAAGAAATGAC ((((((....)))..)))
Tm [1]: 25.1 °C
folding enthalpy [2]: -9.91 kcal/mol

GATCATGAGGATGATC ((((((....))))))
Tm [1]: 43.7 °C
folding enthalpy [2]: -38.4 kcal/mol

GAGAGGCCGAAAGGCCTC (((..(((....))))))
Tm [1]: 65.9 °C
folding enthalpy [2]: -7.49 kcal/mol

GCGGTAGGCCGC ((((....))))
Tm [1]: 63.7 °C
folding enthalpy [2]: -17.4 kcal/mol

GGTACACGAAAGTGGACC (((.(((....))).)))
Tm [1]: 67.2 °C
folding enthalpy [2]: -38.2 kcal/mol

GCGATTCGAAAGAAACGC (((.(((....))).)))
Tm [1]: 55.7 °C
folding enthalpy [2]: -47.3 kcal/mol

GATCAAGGACTTGATC ((((((....))))))
Tm [1]: 50.7 °C
folding enthalpy [2]: -40 kcal/mol

GACTTGGGAAACCAAATC ((.((((....)))).))
Tm [1]: 28 °C
folding enthalpy [2]: -14 kcal/mol

GGGGGGAAACCCCC (((((....)))))
Tm [1]: 65.9 °C
folding enthalpy [2]: -21.5 kcal/mol

GGTAGTGGAAACATTGCC ((.(.((....)).).))
Tm [1]: 28.5 °C
folding enthalpy [2]: -17.1 kcal/mol

GCGCCGCGAAAGCGTTGC ((..(((....)))..))
Tm [1]: 47.6 °C
folding enthalpy [2]: -15.3 kcal/mol

GGCTCTGGAAACAGGGTC (.(.(((....))).).)
Tm [1]: 37.5 °C
folding enthalpy [2]: -29.6 kcal/mol

GCTGCTTCGAAAGAAAGC (((..(((....))))))
Tm [1]: 39.6 °C
folding enthalpy [2]: -18 kcal/mol

GGAGTACGAAAGTATTCC (((.(((....))).)))
Tm [1]: 49.2 °C
folding enthalpy [2]: -33.1 kcal/mol

GCCTCTCCGAAAGGAGGC (((..(((....))))))
Tm [1]: 52.9 °C
folding enthalpy [2]: -12.4 kcal/mol

GCAATGCGAAAGCGATGC (((..((....))..)))
Tm [1]: 53 °C
folding enthalpy [2]: -20.6 kcal/mol

GCGTATCTACGC ((((....))))
Tm [1]: 56.9 °C
folding enthalpy [2]: -24.4 kcal/mol

GCAATTGGAAACGATTGC (((((.(....).)))))
Tm [1]: 48.4 °C
folding enthalpy [2]: -37.4 kcal/mol

GCCGATTCGAAAGAAGGC (((..(((....))))))
Tm [1]: 43.2 °C
folding enthalpy [2]: -28.9 kcal/mol

GTCGTACGAAAGTAGGAC (((.(((....))).)))
Tm [1]: 53.7 °C
folding enthalpy [2]: -39.7 kcal/mol

GCGGCATACCGC ((((....))))
Tm [1]: 58.3 °C
folding enthalpy [2]: -32 kcal/mol

GTCTTCGAAAGAATGAC ((((((....))).)))
Tm [1]: 37.9 °C
folding enthalpy [2]: -25 kcal/mol

GGTCTCGGAAACGGGATC (.((.((....)).)).)
Tm [1]: 39 °C
folding enthalpy [2]: -28.8 kcal/mol

GAACAGACGAAAGTCTTC (((..(((....))))))
Tm [1]: 25.6 °C
folding enthalpy [2]: -9.42 kcal/mol

GCCTCCGAAAGGATTGGC ((((((....)))..)))
Tm [1]: 47.4 °C
folding enthalpy [2]: -19.7 kcal/mol

GGTCGAGGAAACTCGATC (.(((((....))))).)
Tm [1]: 52.2 °C
folding enthalpy [2]: -30.7 kcal/mol

GCAGTGCGAAAGCTTTGC (((..((....))..)))
Tm [1]: 51.2 °C
folding enthalpy [2]: -14 kcal/mol

GCAATGGGAAACTATTGC (((((.(....).)))))
Tm [1]: 47 °C
folding enthalpy [2]: -33.5 kcal/mol

GCATAGCGAAAGCGTTGC (((..((....))..)))
Tm [1]: 56.8 °C
folding enthalpy [2]: -27.1 kcal/mol

GGTGTTACGAAAGTAACC (((..(((....))))))
Tm [1]: 45.2 °C
folding enthalpy [2]: -13.8 kcal/mol

GCGGCGCGAAAGCAGCGC (((..((....))..)))
Tm [1]: 68.1 °C
folding enthalpy [2]: -27.4 kcal/mol

GCCCCGGGAAACCGGGAC (.(((((....))))).)
Tm [1]: 53.7 °C
folding enthalpy [2]: -12.2 kcal/mol

GGAACCCGAAAGGGCTCC (((.(((....))).)))
Tm [1]: 54.5 °C
folding enthalpy [2]: -32.4 kcal/mol

GATCCTTCACAGGATC ((((((....))))))
Tm [1]: 51.7 °C
folding enthalpy [2]: -34.7 kcal/mol

GAAGAGACGAAAGTCTTC (((..(((....))))))
Tm [1]: 30.6 °C
folding enthalpy [2]: -9.13 kcal/mol

GCTTGCCGAAAGGCCAGC (((.(((....))).)))
Tm [1]: 54.1 °C
folding enthalpy [2]: -27.9 kcal/mol

GGTAAGCGAAAGCTGACC (((.(((....))).)))
Tm [1]: 58.4 °C
folding enthalpy [2]: -26.2 kcal/mol

GATCACAGTGGTGATC ((((((....))))))
Tm [1]: 56.5 °C
folding enthalpy [2]: -50 kcal/mol

GCGATGCGAAAGCACGGC ((..(((....)))..))
Tm [1]: 51.2 °C
folding enthalpy [2]: -16.5 kcal/mol

GCGAATCCGAAAGGACGC (((..(((....))))))
Tm [1]: 48.7 °C
folding enthalpy [2]: -26.1 kcal/mol

GAATGACGAAAGTCTTTC (((.(((....))).)))
Tm [1]: 44.6 °C
folding enthalpy [2]: -25.6 kcal/mol

GAACCGAAAGGTTC (((((....)))))
Tm [1]: 67.7 °C
folding enthalpy [2]: -25.6 kcal/mol

GATCGCGGGGGCGATC ((((((....))))))
Tm [1]: 69.3 °C
folding enthalpy [2]: -27.7 kcal/mol

GGAGCGACGAAAGTCTCC (((..(((....))))))
Tm [1]: 36.6 °C
folding enthalpy [2]: -13.9 kcal/mol
